# Experimental data reported in ChEMBL document CHEMBL4732040, “Irreversible inhibition of BoNT/A protease: proximity-driven reactivity contingent upon a bifunctional approach” (RSC Med Chem, 2021).
# Counter-ions that a name gives are not always drawn. Active and inactive are the calls of the source. No cut-off for these calls is given here.
# How the values were obtained:
# [1] = target: Botulinum neurotoxin type A (Clostridium botulinum) (UniProt P0DPI0); assay: Time dependent inhibition of Clostridium botulinum BoNT/A light chain (1 to 425 residues) using SNAPtide flp6 as substrate by FRET assay; conditions: dose 100.0 µM, time hrs <=8
# [2] = GSH reactivity assessed as pseudo first order rate constant at 1 mM in presence of glutathione; format: physicochemical; conditions: 1000 µM
# [3] = target: T1, Interstitial collagenase (Homo sapiens, UniProt P03956); assay: Inhibition of MMP-1 (unknown origin) at 25 uM using TQ3-GABA-Pro-Cha-Abu-Smc-His-Ala-Dab(6'-TAMRA)-Ala-Lys-NH2 as substrate bu fluorometric analysis
# T1 sequence (P03956 whole entry): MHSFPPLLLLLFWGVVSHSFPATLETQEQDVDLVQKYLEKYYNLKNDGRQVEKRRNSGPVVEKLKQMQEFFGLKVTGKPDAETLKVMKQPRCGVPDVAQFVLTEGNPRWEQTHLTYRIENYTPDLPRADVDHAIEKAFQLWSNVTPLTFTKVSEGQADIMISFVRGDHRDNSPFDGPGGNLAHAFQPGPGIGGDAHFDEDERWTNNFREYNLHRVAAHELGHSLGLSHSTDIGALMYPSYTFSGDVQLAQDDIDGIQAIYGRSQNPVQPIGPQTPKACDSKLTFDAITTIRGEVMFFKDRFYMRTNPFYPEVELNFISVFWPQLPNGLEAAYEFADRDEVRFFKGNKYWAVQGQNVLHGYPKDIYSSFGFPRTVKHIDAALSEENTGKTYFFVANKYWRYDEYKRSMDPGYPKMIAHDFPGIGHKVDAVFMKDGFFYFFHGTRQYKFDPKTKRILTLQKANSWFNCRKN
# In short: (§1)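 Residual activity of each MMP in the panel was measured in the presence of compound at 25 μM.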
# [4] = target: 72 kDa type IV collagenase (Homo sapiens, UniProt P08253); assay: Inhibition of MMP-2 (unknown origin) at 25 uM using TQ3-GABA-Pro-Cha-Abu-Smc-His-Ala-Dab(6'-TAMRA)-Ala-Lys-NH2 as substrate bu fluorometric analysis; in short: as §1
# [5] = target: Stromelysin-1 (Homo sapiens, UniProt P08254); assay: Inhibition of MMP-3 (unknown origin) at 25 uM using TQ3-GABA-Pro-Cha-Abu-Smc-His-Ala-Dab(6'-TAMRA)-Ala-Lys-NH2 as substrate bu fluorometric analysis; in short: as §1
# [6] = target: T2, Matrilysin (Homo sapiens, UniProt P09237); assay: Inhibition of MMP-7 (unknown origin) at 25 uM using TQ3-GABA-Pro-Cha-Abu-Smc-His-Ala-Dab(6'-TAMRA)-Ala-Lys-NH2 as substrate bu fluorometric analysis; in short: as §1
# T2 sequence (P09237 whole entry): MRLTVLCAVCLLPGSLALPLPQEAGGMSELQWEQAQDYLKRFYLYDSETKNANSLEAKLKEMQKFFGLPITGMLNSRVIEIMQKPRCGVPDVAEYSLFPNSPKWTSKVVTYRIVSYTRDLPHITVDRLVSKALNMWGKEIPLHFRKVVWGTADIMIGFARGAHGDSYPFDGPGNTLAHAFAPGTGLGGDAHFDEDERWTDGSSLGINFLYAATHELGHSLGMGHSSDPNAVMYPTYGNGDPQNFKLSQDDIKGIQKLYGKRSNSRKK
# [7] = target: Neutrophil collagenase (Homo sapiens, UniProt P22894); assay: Inhibition of MMP-8 (unknown origin) at 25 uM using TQ3-GABA-Pro-Cha-Abu-Smc-His-Ala-Dab(6'-TAMRA)-Ala-Lys-NH2 as substrate bu fluorometric analysis; in short: as §1
# [8] = target: Macrophage metalloelastase (Homo sapiens, UniProt P39900); assay: Inhibition of MMP-12 (unknown origin) at 25 uM using TQ3-GABA-Pro-Cha-Abu-Smc-His-Ala-Dab(6'-TAMRA)-Ala-Lys-NH2 as substrate bu fluorometric analysis; in short: as §1
# [9] = target: Collagenase 3 (Homo sapiens, UniProt P45452); assay: Inhibition of MMP-13 (unknown origin) at 25 uM using TQ3-GABA-Pro-Cha-Abu-Smc-His-Ala-Dab(6'-TAMRA)-Ala-Lys-NH2 as substrate bu fluorometric analysis; in short: as §1
# [10] = target: Matrix metalloproteinase-14 (Homo sapiens, UniProt P50281); assay: Inhibition of MMP-14 (unknown origin) at 25 uM using TQ3-GABA-Pro-Cha-Abu-Smc-His-Ala-Dab(6'-TAMRA)-Ala-Lys-NH2 as substrate bu fluorometric analysis; in short: as §1
# [11] = target: T3, Matrix metalloproteinase-19 (Homo sapiens, UniProt Q99542); assay: Inhibition of MMP-19 (unknown origin) at 25 uM using TQ3-GABA-Pro-Cha-Abu-Smc-His-Ala-Dab(6'-TAMRA)-Ala-Lys-NH2 as substrate bu fluorometric analysis; in short: as §1
# T3 sequence (Q99542 whole entry): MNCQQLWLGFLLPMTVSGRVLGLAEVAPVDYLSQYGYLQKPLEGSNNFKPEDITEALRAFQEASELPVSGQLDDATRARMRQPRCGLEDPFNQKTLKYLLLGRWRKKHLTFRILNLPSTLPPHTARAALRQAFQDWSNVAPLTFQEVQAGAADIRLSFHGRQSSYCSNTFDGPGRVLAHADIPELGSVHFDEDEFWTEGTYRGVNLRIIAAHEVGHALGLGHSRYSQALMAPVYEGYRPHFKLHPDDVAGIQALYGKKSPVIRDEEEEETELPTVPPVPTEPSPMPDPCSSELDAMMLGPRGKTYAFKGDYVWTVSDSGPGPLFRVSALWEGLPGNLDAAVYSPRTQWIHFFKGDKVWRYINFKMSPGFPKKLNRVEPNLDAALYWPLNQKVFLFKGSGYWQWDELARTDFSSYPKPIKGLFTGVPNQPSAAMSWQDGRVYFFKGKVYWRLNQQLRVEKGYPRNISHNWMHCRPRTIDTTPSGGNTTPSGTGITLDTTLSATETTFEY
# [12] = test system: HEK293; assay: Cytotoxicity against human HEK293 cells assessed as reduction in cell viability incubated for 24 hrs by MTT assay; format: cell-based; conditions: for Activity: human, hek293, 24 h, time 24 hrs
# In short: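 HEK293 cells were exposed to compound for 24 h before viability read-out. The paper reports n = 3, with error bars as SD.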
# [13] = target: Botulinum neurotoxin type A (Clostridium botulinum) (UniProt P0DPI0); assay: Irreversible inhibition of Clostridium botulinum BoNT/A light chain (1 to 425 residues) assessed as ratio of Kinact/Ki using SNAPtide flp6 as substrate inhibited for 1 hr by FRET assay
# [14] = GSH reactivity assessed as half life at 1 mM in presence of glutathione; format: physicochemical
# Chain of 72 kDa type IV collagenase (P08253 whole entry): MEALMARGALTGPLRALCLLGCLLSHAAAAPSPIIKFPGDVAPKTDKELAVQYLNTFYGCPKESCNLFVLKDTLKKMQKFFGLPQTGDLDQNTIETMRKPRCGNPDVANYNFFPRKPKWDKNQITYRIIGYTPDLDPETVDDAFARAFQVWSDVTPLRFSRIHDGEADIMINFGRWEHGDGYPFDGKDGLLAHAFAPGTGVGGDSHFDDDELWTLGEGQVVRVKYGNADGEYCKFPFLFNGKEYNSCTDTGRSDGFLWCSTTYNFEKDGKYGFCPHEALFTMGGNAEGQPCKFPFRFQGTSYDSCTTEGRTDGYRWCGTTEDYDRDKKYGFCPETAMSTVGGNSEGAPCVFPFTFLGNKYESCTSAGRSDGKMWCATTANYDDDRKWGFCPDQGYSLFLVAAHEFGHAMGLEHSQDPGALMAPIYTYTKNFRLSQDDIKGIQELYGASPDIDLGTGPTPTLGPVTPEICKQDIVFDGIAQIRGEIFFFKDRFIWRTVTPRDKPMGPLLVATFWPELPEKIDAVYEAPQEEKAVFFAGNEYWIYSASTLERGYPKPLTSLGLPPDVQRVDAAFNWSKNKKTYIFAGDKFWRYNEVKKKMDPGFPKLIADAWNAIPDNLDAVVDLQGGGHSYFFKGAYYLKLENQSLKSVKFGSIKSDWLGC
# Chain of Stromelysin-1 (P08254 whole entry): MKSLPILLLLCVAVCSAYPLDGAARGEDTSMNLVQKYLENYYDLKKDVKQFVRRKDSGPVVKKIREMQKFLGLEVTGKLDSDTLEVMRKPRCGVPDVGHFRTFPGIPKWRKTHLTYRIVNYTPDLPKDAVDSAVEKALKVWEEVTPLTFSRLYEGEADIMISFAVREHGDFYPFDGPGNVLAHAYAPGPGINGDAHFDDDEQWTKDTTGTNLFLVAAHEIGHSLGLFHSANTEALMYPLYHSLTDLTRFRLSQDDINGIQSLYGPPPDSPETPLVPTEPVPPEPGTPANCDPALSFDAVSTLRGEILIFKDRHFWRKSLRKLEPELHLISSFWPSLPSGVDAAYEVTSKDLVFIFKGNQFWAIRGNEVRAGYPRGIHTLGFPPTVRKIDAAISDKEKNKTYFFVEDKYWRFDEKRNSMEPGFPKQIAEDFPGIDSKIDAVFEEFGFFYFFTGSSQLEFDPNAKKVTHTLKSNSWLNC
# Chain of Macrophage metalloelastase (P39900 whole entry): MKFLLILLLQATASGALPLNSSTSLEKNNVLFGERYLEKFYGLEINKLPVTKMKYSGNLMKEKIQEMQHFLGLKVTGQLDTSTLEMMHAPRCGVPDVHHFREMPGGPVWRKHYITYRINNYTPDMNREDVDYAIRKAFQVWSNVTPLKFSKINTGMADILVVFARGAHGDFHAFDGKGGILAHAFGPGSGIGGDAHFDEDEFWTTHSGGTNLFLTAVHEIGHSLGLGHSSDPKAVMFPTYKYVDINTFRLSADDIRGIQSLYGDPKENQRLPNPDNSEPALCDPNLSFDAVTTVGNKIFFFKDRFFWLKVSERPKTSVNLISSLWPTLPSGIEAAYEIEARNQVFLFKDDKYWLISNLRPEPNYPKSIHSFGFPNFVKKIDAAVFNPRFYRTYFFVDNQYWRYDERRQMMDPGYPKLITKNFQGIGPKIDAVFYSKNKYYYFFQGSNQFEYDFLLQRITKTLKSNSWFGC
# Chain of Neutrophil collagenase (P22894 whole entry): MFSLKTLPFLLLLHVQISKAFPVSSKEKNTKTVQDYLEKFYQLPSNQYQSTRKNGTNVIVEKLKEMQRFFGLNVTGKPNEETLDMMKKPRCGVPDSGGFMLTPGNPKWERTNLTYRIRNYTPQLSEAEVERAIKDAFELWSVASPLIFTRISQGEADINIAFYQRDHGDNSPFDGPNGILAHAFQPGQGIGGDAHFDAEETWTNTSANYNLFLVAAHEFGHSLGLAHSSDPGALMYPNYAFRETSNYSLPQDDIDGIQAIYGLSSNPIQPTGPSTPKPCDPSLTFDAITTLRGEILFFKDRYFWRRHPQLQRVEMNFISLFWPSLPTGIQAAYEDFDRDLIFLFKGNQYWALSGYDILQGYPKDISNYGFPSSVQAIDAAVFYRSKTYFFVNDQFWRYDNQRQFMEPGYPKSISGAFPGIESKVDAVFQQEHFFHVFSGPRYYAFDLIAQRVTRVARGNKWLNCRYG
# Chain of Botulinum neurotoxin type A (Clostridium botulinum) (P0DPI0 2-448 limits assumed): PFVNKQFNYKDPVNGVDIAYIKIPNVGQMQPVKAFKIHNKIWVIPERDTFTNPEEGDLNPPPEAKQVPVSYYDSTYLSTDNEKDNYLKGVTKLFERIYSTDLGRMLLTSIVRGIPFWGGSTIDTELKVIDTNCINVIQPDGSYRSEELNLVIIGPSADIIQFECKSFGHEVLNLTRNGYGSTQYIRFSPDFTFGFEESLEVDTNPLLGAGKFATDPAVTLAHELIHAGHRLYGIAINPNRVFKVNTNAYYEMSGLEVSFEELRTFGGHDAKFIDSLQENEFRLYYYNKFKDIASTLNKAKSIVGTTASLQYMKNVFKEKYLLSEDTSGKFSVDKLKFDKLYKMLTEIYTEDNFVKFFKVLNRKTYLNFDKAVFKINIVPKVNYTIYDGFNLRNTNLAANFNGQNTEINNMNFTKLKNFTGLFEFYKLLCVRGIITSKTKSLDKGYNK
smiles,measurement,setting,value
O=C(NCCN(O)C(=O)/C=C/c1ccc(Cl)cc1Cl)Oc1ccccc1,TDI,[1],inactive
C=CC(=O)NCCCCCN(O)C(=O)/C=C/c1ccc(Cl)cc1Cl,TDI,[1],inactive
C=C(F)C(=O)NCCCCN(O)C(=O)/C=C/c1ccc(Cl)cc1Cl,TDI,[1],inactive
O=C(CBr)NCCCN(O)C(=O)/C=C/c1ccc(Cl)cc1Cl,TDI,[1],inactive
C=CC(=O)NCCN(O)C(=O)/C=C/c1ccc(Cl)cc1Cl,TDI,[1],inactive
O=C(/C=C/c1ccc(Cl)cc1Cl)N(O)CCCN1C(=O)C=CC1=O,K,[2],0.0023 min⁻¹
same,inhibition (INH),[3],Active
same,inhibition (INH),[4],Active
same,inhibition (INH),[5],Active
same,inhibition (INH),[6],Active
same,inhibition (INH),[7],Active
same,inhibition (INH),[8],Active
same,inhibition (INH),[9],Active
same,inhibition (INH),[10],Active
same,inhibition (INH),[11],Active
O=C(NCCCCN(O)C(=O)/C=C/c1ccc(Cl)cc1Cl)C(F)Cl (stereo not drawn),TDI,[1],inactive
O=C(CCl)NCCCCN(O)C(=O)/C=C/c1ccc(Cl)cc1Cl,TDI,[1],inactive
C=C(F)C(=O)NCCN(O)C(=O)/C=C/c1ccc(Cl)cc1Cl,TDI,[1],inactive
C=CC(=O)NCCCN(O)C(=O)/C=C/c1ccc(Cl)cc1Cl,TDI,[1],inactive
C#CCCN(O)C(=O)/C=C/c1ccc(Cl)cc1Cl,TDI,[1],inactive
O=C(/C=C/C(F)F)NCCCCN(O)C(=O)/C=C/c1ccc(Cl)cc1Cl,TDI,[1],inactive
O=C(/C=C/C(F)F)NCCCN(O)C(=O)/C=C/c1ccc(Cl)cc1Cl,TDI,[1],inactive
C=CC(=O)NCCCCCCN(O)C(=O)/C=C/c1ccc(Cl)cc1Cl,TDI,[1],inactive
CC(=O)NCCCN(O)C(=O)/C=C/c1ccc(Cl)cc1Cl,TDI,[1],inactive
same,Activity,[12],Non-Toxic
O=C(CI)NCCCN(O)C(=O)/C=C/c1ccc(Cl)cc1Cl,K,[2],0.0611 min⁻¹
same,inhibition (INH),[3],Not Active
same,inhibition (INH),[4],Not Active
same,inhibition (INH),[5],Not Active
same,inhibition (INH),[6],Not Active
same,inhibition (INH),[7],Not Active
same,inhibition (INH),[8],Not Active
same,inhibition (INH),[9],Not Active
same,inhibition (INH),[10],Not Active
same,inhibition (INH),[11],Not Active
O=C(/C=C/c1ccc(Cl)cc1Cl)N(O)CCCCN1C(=O)C=CC1=O,Ratio,[13],46.3 M⁻¹ s⁻¹
O=C(CCl)NCCN(O)C(=O)/C=C/c1ccc(Cl)cc1Cl,TDI,[1],inactive
O=C(CI)NCCCCN(O)C(=O)/C=C/c1ccc(Cl)cc1Cl,Ratio,[13],12.4 M⁻¹ s⁻¹
O=C(/C=C/c1ccc(Cl)cc1Cl)N(O)CCCN1C(=O)CCC1=O,inhibition,[1],inactive
same,Activity,[12],Non-Toxic
O=C(/C=C/c1ccc(Cl)cc1Cl)NCCCCCC1CO1 (stereo not drawn),TDI,[1],inactive
O=C(/C=C/c1ccc(Cl)cc1Cl)N(O)CCCCC1CO1 (stereo not drawn),TDI,[1],inactive
C=C(F)C(=O)NCCCN(O)C(=O)/C=C/c1ccc(Cl)cc1Cl,TDI,[1],inactive
C#CCN(O)C(=O)/C=C/c1ccc(Cl)cc1Cl,TDI,[1],inactive
O=C(/C=C/c1ccc(Cl)cc1Cl)NCCCN1C(=O)C=CC1=O,TDI,[1],Active
same,IC50,"[12]; Homo sapiens, HEK293, 24 h",6 µM
C#CCCCCN(O)C(=O)/C=C/c1ccc(Cl)cc1Cl,TDI,[1],inactive
O=C(/C=C/c1ccc(Cl)cc1Cl)N(O)CCCCCC1CO1 (stereo not drawn),K,[2],0.0012 min⁻¹
same,inhibition (INH),[3],Not Active
same,inhibition (INH),[4],Not Active
same,inhibition (INH),[5],Not Active
same,inhibition (INH),[6],Not Active
same,inhibition (INH),[7],Not Active
same,inhibition (INH),[8],Not Active
same,inhibition (INH),[9],Not Active
same,inhibition (INH),[10],Not Active
same,inhibition (INH),[11],Not Active
O=C(NCCN(O)C(=O)/C=C/c1ccc(Cl)cc1Cl)C(F)Cl (stereo not drawn),TDI,[1],inactive
O=C(NCCCN(O)C(=O)/C=C/c1ccc(Cl)cc1Cl)Oc1ccccc1,TDI,[1],inactive
O=C(CBr)NCCN(O)C(=O)/C=C/c1ccc(Cl)cc1Cl,TDI,[1],inactive
COC(=O)/C=C/C(=O)OC [DIMETHYL FUMARATE],K,[2],0.0589 min⁻¹
CS(=O)(=O)SCCCCCCN(O)C(=O)/C=C/c1ccc(Cl)cc1Cl,Ratio,[13],514 M⁻¹ s⁻¹
same,half-life at 1000 µM,[14],< 5 min
O=C(/C=C/c1ccc(Cl)cc1Cl)NCCCNC(=O)CI,TDI,[1],Active
same,Activity,[12],Toxic
C#CCCCN(O)C(=O)/C=C/c1ccc(Cl)cc1Cl,TDI,[1],inactive
O=C(CCl)NCCCN(O)C(=O)/C=C/c1ccc(Cl)cc1Cl,TDI,[1],inactive
O=C(CBr)NCCCCN(O)C(=O)/C=C/c1ccc(Cl)cc1Cl,TDI,[1],inactive
N#CC1(NC(=O)CCCN(O)C(=O)/C=C/c2ccc(Cl)cc2Cl)CC1,TDI,[1],inactive
O=C(/C=C/c1ccc(Cl)cc1Cl)N(O)CCCCCCC1CO1 (stereo not drawn),TDI,[1],inactive
C=CC(=O)NCCCCN(O)C(=O)/C=C/c1ccc(Cl)cc1Cl,TDI,[1],inactive
O=C(/C=C/C(F)F)NCCN(O)C(=O)/C=C/c1ccc(Cl)cc1Cl,TDI,[1],inactive
O=C(NCCCN(O)C(=O)/C=C/c1ccc(Cl)cc1Cl)C(F)Cl (stereo not drawn),TDI,[1],inactive
